Reference: ChEMBL document CHEMBL4368914, “Tricyclic Indazoles-A Novel Class of Selective Estrogen Receptor Degrader Antagonists” (J Med Chem, 2019)
In brackets after ≈: the same amount, converted by molar mass.

How the values were obtained:
Estrogen receptor [1] = target: T1, Estrogen receptor (Homo sapiens, UniProt P03372); assay: Binding affinity to recombinant human GST-tagged ERalpha LBD expressed in baculovirus-infected insect cells by lantha screen assay
T1 sequence (P03372 whole entry): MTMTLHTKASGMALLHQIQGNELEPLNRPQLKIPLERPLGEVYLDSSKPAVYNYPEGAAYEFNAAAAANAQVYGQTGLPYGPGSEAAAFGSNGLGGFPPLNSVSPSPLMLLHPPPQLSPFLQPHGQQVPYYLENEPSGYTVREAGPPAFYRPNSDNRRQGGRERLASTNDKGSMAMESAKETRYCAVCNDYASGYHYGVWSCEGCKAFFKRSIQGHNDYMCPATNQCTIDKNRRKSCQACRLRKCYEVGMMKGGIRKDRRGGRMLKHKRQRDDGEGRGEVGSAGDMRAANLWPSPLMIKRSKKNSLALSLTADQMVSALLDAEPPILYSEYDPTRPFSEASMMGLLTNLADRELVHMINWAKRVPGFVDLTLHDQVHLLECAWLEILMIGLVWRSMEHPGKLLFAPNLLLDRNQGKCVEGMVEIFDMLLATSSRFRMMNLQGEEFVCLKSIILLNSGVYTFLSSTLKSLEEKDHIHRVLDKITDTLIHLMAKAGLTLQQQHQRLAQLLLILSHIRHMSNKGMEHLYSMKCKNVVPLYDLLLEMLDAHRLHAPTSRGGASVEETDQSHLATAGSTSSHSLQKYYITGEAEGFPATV

Estrogen receptor [2] = target: T1, Estrogen receptor; assay: Induction of ERalpha degradation in human MCF7 cells after 18 to 24 hrs by in multiplexed cell assay; format: cell-based
Summary of the method: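 MCF-7 cells were kept at 37 °C, 5% CO₂ in phenol red-free RPMI1640 with 5% charcoal-stripped FCS and 2 mmol/L glutamine. Compounds came from 10 mmol/L DMSO stocks.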

[3] = Lipophilicity, log D of the compound at pH 7.4 by shake flask method; format: physicochemical; settings: buffer
Summary of the method: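 Shake-flask measurement of logD at pH 7.4.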

[4] = Fraction unbound in Alderley Park Han Wistar rat plasma by equilibrium dialysis; format: ADME, cell-free
Summary of the method: (§1)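 Equilibrium dialysis from DMSO stock in 10% plasma, either Alderley Park Han Wistar rat plasma or human plasma.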

[5] = Fraction unbound in 10% human plasma by equilibrium dialysis; format: ADME, cell-free; settings: 10% plasma; summary of the method: as §1
[6] = Intrinsic clearance in rat hepatocytes assessed per million cells; format: ADME, cell-based, Hepatocyte; settings: read-out: CLH
Summary of the method: (§2)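 Rate of metabolism (µl/min/10⁶ cells) measured from DMSO stock in isolated hepatocytes diluted to 1x10⁶ cells/mL.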

[7] = Intrinsic clearance in human hepatocytes assessed per million cells; format: ADME, cell-based, Hepatocyte; settings: read-out: CLH; summary of the method: as §2
[8] = Apparent permeability in human Caco2 cells at 10 uM; format: ADME, cell-based; settings: Caco-2
Summary of the method: (§3)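 Compound at 10 μM incubated on cultured Caco-2 or MDCK cells. Permeability was measured apical-to-basolateral and basolateral-to-apical, and efflux ratio was taken as (B to A)/(A to B).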

[9] = Efflux ratio of apparent permeability in human Caco2 cells at 10 uM; format: ADME, cell-based; settings: Caco-2; summary of the method: as §3
[10] = Apparent permeability in MDCK cells at 10 uM; format: ADME, cell-based, Canis lupus familiaris; settings: dog; summary of the method: as §3
[11] = Efflux ratio of apparent permeability in MDCK cells at 10 uM; format: ADME, cell-based, Canis lupus familiaris; settings: dog; summary of the method: as §3
[12] = Solubility of the compound in phosphate buffer at pH 7.4 after 24 hrs; format: physicochemical
Summary of the method: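 Solubility in aqueous phosphate buffer at pH 7.4 after 24 h at 25 °C.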

[13] = Fraction unbound in mouse plasma by equilibrium dialysis; format: ADME, cell-free
[14] = Fraction unbound in dog plasma by equilibrium dialysis; format: ADME, cell-free, Canis lupus familiaris
[15] = Clearance in rat at 0.5 mg/kg, iv or 1 mg/kg, po; format: ADME, organism-based; settings: in vivo
Summary of the method: (§4)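 Single IV dose of 0.5 mg/kg and oral dose of 1 mg/kg in rat and dog. Both routes were formulated in 5% DMSO:95% hydroxypropyl β-cyclodextrin (30% w/v), at 1 mL/kg IV and 4 mL/kg PO.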

[16] = Clearance in dog at 0.5 mg/kg, iv or 1 mg/kg, po; format: ADME, organism-based, Canis lupus familiaris; settings: in vivo; summary of the method: as §4
[17] = Volume of distribution at steady state in rat at 0.5 mg/kg, iv or 1 mg/kg, po; format: ADME, organism-based; settings: in vivo, read-out: Vdss; summary of the method: as §4
[18] = Volume of distribution at steady state in dog at 0.5 mg/kg, iv or 1 mg/kg, po; format: ADME, organism-based, Canis lupus familiaris; settings: in vivo, read-out: Vdss; summary of the method: as §4
[19] = Half life in rat at 0.5 mg/kg, iv or 1 mg/kg, po; format: ADME, organism-based; settings: in vivo; summary of the method: as §4
[20] = Half life in dog at 0.5 mg/kg, iv or 1 mg/kg, po; format: ADME, organism-based, Canis lupus familiaris; settings: in vivo; summary of the method: as §4
[21] = Oral bioavailability in rat at 1 mg/kg; format: ADME, organism-based; settings: in vivo; summary of the method: as §4
[22] = Oral bioavailability in dog at 1 mg/kg; format: ADME, organism-based, Canis lupus familiaris; settings: in vivo; summary of the method: as §4
[23] = AUC in rat at 1 mg/kg, po; format: ADME, organism-based; settings: in vivo; summary of the method: as §4
[24] = AUC in dog at 1 mg/kg, po; format: ADME, organism-based, Canis lupus familiaris; settings: in vivo; summary of the method: as §4
[25] = Glutathione reactivity in human liver microsomes assessed as GSH trapping ratio of compound to clozapine; format: ADME, Microsome
Summary of the method: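 Glutathione trapping in human liver microsomes, expressed as a ratio to clozapine.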

Cytochrome P450 2C9 = Cytochrome P450 2C9 (Homo sapiens, UniProt P11712); assay: Inhibition of CYP2C9 in human liver microsomes; format: ADME
Sequence of Cytochrome P450 2C9 (P11712 whole entry, canonical isoform): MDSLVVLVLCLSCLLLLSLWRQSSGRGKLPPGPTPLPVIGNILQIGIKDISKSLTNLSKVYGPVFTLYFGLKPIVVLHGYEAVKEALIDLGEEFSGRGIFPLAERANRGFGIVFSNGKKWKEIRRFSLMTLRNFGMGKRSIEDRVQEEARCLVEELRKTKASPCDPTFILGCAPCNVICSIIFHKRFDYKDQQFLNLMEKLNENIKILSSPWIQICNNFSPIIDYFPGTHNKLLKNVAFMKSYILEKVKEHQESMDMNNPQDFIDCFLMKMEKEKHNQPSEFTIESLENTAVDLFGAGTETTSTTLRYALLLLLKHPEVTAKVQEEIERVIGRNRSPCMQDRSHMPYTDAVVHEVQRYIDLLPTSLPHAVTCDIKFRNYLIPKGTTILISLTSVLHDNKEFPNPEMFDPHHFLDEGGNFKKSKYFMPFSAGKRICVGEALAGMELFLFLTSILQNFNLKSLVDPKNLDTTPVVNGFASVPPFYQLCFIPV
Summary of the method: (§5)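 High-throughput human liver microsome assay across a panel of five CYP isoforms, giving IC50.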

Cytochrome P450 3A4 = Cytochrome P450 3A4 (Homo sapiens, UniProt P08684); assay: Inhibition of CYP3A4 in human liver microsomes; format: ADME; summary of the method: as §5
Sequence of Cytochrome P450 3A4 (P08684 whole entry): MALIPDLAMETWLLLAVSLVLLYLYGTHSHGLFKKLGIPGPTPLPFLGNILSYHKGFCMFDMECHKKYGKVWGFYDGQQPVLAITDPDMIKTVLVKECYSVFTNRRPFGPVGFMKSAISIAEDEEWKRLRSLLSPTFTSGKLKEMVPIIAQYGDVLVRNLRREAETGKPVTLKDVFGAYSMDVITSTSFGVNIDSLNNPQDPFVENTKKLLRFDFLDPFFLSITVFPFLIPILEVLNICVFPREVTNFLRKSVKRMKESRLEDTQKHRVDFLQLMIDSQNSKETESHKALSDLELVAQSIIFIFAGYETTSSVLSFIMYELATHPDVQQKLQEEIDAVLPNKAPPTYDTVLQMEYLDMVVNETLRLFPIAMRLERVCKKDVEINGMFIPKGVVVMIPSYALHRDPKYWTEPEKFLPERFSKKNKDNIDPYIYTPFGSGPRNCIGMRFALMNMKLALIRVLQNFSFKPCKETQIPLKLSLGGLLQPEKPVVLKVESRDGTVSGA

[26] = target: Voltage-gated inwardly rectifying potassium channel KCNH2 (Homo sapiens, UniProt Q12809); assay: Inhibition of human ERG by plate based planar patch clamp assay
Sequence of Voltage-gated inwardly rectifying potassium channel KCNH2 (Q12809 whole entry): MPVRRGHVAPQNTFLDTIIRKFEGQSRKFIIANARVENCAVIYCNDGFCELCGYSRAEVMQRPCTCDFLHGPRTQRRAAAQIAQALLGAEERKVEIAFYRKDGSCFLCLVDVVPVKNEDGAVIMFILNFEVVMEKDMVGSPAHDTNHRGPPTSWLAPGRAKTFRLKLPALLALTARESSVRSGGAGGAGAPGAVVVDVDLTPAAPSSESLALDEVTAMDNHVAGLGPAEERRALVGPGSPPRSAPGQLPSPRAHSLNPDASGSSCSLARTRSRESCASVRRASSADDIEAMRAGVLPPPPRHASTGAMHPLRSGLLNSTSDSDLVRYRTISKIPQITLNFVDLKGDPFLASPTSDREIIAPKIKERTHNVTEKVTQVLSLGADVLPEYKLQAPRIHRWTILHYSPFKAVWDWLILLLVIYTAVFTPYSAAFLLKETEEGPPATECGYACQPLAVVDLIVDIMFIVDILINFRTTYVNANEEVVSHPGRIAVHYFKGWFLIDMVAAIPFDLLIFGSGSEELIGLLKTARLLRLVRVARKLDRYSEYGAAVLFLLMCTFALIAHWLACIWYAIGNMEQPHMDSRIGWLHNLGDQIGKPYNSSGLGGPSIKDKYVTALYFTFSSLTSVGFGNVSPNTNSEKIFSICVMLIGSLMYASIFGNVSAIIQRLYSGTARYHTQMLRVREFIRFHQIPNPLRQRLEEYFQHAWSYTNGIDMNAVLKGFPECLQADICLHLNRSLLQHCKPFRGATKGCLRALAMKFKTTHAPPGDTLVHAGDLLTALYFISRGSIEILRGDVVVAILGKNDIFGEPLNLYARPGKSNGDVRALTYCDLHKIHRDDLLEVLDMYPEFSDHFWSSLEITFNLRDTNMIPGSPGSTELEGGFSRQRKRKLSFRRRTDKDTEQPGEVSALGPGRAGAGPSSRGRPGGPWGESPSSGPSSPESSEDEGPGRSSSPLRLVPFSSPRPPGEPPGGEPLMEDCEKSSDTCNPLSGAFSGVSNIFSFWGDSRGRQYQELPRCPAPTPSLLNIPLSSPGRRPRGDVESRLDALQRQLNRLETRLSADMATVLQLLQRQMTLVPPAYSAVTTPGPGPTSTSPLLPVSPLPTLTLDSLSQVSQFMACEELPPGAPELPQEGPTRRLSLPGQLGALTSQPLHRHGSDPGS

Cytochrome P450 1A2 = target: T2, Cytochrome P450 1A2 (Homo sapiens, UniProt P05177); assay: Inhibition of CYP1A2 in human liver microsomes; format: ADME; summary of the method: as §5
T2 sequence (P05177 whole entry): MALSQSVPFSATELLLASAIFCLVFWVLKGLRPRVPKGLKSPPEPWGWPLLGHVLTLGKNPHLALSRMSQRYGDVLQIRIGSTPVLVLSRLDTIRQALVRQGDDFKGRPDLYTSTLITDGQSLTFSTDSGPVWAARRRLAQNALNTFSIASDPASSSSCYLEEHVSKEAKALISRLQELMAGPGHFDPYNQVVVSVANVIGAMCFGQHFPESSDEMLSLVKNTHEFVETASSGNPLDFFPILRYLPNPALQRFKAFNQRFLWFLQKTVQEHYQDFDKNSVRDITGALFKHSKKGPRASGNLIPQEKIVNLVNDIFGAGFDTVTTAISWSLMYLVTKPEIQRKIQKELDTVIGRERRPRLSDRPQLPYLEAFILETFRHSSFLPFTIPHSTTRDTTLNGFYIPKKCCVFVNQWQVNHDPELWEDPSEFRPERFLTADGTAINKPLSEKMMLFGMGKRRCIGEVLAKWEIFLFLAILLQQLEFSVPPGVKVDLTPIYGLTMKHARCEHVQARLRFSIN

Cytochrome P450 2C19 = Cytochrome P450 2C19 (Homo sapiens, UniProt P33261); assay: Inhibition of CYP2C19 in human liver microsomes; format: ADME; summary of the method: as §5
Sequence of Cytochrome P450 2C19 (P33261 whole entry): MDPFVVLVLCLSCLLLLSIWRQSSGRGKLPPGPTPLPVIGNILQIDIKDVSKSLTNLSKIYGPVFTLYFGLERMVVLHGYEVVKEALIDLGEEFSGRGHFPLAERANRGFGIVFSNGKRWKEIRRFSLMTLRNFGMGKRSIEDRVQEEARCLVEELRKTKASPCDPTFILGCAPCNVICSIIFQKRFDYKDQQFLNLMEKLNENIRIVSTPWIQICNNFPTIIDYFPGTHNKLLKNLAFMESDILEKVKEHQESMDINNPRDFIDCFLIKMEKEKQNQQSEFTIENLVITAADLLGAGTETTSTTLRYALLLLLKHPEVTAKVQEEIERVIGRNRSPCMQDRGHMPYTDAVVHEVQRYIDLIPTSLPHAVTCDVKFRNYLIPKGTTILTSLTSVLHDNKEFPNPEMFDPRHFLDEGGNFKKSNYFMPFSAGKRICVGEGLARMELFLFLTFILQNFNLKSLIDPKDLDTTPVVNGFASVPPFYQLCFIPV

Cytochrome P450 2D6 = Cytochrome P450 2D6 (Homo sapiens, UniProt P10635); assay: Inhibition of CYP2D6 in human liver microsomes; format: ADME; summary of the method: as §5
Sequence of Cytochrome P450 2D6 (P10635 whole entry): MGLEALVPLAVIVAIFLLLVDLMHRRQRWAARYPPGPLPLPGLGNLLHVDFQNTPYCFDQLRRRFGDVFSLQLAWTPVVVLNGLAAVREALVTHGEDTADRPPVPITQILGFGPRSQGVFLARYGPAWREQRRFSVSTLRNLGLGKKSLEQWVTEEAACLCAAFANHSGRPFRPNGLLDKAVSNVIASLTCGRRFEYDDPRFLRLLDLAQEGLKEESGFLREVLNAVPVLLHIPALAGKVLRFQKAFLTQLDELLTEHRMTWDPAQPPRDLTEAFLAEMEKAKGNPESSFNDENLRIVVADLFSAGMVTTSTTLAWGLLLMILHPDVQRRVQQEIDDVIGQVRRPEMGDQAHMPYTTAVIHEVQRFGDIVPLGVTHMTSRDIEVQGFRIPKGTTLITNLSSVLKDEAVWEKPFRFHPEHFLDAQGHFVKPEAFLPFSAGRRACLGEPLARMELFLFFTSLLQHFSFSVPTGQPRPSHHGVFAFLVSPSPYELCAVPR

[27] = Intrinsic clearance in dog hepatocytes assessed per million cells; format: ADME, cell-based, Canis lupus familiaris, Hepatocyte; settings: read-out: CLH; summary of the method: as §2
[28] = Stability in pH 4 deuterated buffer assessed as compound remaining after 8 days by 1H NMR spectroscopy; format: physicochemical; settings: pH 4, 192 h
Summary of the method: (§6)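 Compound diluted from a 25 mM DMSO-d6 stock to a final 1 mM in each deuterated buffer. Followed by ¹H NMR (500 MHz, water suppression, 64 scans) and LC-MS at 0, 24, 72 and 192 h (8 days).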

[29] = Stability in pH 7.4 deuterated buffer assessed as compound remaining after 8 days by 1H NMR spectroscopy; format: physicochemical; settings: pH 7.4, 192 h; summary of the method: as §6
[30] = Stability in pH 10 deuterated buffer assessed as compound remaining after 8 days by 1H NMR spectroscopy; format: physicochemical; settings: pH 10, 192 h; summary of the method: as §6

Row | Structure (SMILES) | IC50 (Estrogen receptor [1]) [µM] | IC50 (Estrogen receptor [2]) [µM] | logD [3] | fraction unbound [4] | fraction unbound [5] | hepatocyte CLint [6] [µL/min/1e6 cells] | hepatocyte CLint [7] [µL/min/1e6 cells] | Papp at 10 µM [8] [×10⁻⁶ cm/s] | efflux ratio at 10 µM [9] | Papp at 10 µM [10] [×10⁻⁶ cm/s] | efflux ratio at 10 µM [11] | solubility at 24 h [12] [µM] | fraction unbound [13] | fraction unbound [14] | clearance [15] [mL/min/kg] | clearance [16] [mL/min/kg] | Vd [17] [L/kg] | Vd [18] [L/kg] | half-life [19] [h] | half-life [20] [h] | further results
1 | C[C@@H]1Cc2c(ccc3[nH]ncc23)[C@@H](c2c(F)cc(/C=C/C(=O)O)cc2F)N1CC(C)(F)F | 0.000398 | 0.000398 | 2.3 | 0.013 | 0.011 | 18 | 8 | 5.8 | 2.6 | 10 | 1.3 | 760 (≈ 340 µg/mL) | 0.021 | 0.0062 | 26 | 5.4 | 1.6 | 0.63 | 3.7 | 4.8 | bioavailability [21]: 16%; bioavailability [22]: 36%; AUC [23]: 0.57 µM·h; AUC [24]: 3 µM·h; Ratio [25]: < 0.04; IC50 (Cytochrome P450 2C9): 6.6 µM; IC50 (Cytochrome P450 3A4): > 30 µM; IC50 [26]: > 100 µM; IC50 (Cytochrome P450 1A2): > 30 µM; IC50 (Cytochrome P450 2C19): > 30 µM; IC50 (Cytochrome P450 2D6): > 30 µM; hepatocyte CLint [27]: 7.1 µL/min/1e6 cells
2 | COc1cc(/C=C/C(=O)O)ccc1[C@@H]1c2ccc3[nH]ncc3c2C[C@@H](C)N1CC(C)(F)F | 0.001 | 0.001 | 2.5 | 0.022 | 0.0092 | 18 | 5 | 6.2 | 2.2 | 8.4 | 1.7 | 810 (≈ 358 µg/mL) | 0.012 | 0.0087 | 32 | 2.8 | 1 | 0.36 | 1.3 | 6.8 | bioavailability [21]: 51%; bioavailability [22]: 45%; AUC [23]: 0.21 µM·h; AUC [24]: 6.6 µM·h; Ratio [25]: < 0.04; IC50 (Cytochrome P450 1A2): > 30 µM; IC50 (Cytochrome P450 2C19): > 30 µM; IC50 (Cytochrome P450 2D6): > 30 µM; Stability [28]: Stable; Stability [29]: Stable; Stability [30]: Stable; hepatocyte CLint [27]: 9.6 µL/min/1e6 cells
